Experimental findings from ChEMBL document CHEMBL2331340, “Novel antitumor indolizino[6,7-b]indoles with multiple modes of action: DNA cross-linking and topoisomerase I and II inhibition” (J Med Chem, 2013) are described below.

One data set relates to MX1. Nature of the data set: Cytotoxicity against human MX1 cells after 72 hrs by SRB assay. In kind it is functional, cell-based. The conditions noted are these: MX1, 72 h. On the technique in general: The SRB assay estimates cell density from bound dye.
The next data set has as its system CCRF-CEM. The experiment in a line: Cytotoxicity against human CCRF-CEM cells after 72 hrs by XTT assay. In kind it is functional, cell-based. The gist of the method: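 CCRF-CEM T-ALL cells incubated with compound for 72 h. XTT with phenazine methosulfate then added for 6 h at 37 °C, absorbance read at 450 and 630 nm. IC50 from six or seven concentrations by median-effect analysis; mean ± STDEV, n = 3.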
(Tetrazolium dyes change colour on reduction, which living cells bring about.)

In data set [1] the target is T1, DNA topoisomerase 1 (Homo sapiens) (UniProt P11387).
T1 sequence (whole entry): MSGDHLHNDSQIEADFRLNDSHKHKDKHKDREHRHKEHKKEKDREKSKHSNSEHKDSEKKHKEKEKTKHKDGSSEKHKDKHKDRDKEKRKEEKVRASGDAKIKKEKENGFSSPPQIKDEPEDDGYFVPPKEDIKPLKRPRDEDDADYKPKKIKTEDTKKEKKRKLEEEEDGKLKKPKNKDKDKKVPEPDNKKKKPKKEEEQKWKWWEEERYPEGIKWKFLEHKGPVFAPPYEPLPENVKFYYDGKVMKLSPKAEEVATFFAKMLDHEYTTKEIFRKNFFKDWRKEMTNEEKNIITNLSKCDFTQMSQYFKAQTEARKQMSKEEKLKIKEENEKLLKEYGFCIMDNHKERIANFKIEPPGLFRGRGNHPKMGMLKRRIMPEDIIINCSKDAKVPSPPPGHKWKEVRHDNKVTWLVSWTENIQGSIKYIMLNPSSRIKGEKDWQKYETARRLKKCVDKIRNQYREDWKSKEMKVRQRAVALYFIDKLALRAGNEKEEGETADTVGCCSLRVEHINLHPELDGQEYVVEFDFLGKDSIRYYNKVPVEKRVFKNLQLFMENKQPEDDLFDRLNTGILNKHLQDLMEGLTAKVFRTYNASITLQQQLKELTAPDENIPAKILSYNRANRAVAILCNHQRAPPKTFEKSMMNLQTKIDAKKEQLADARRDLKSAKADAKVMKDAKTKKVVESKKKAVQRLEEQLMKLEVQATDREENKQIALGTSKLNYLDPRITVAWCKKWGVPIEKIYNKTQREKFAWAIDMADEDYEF
Nature of the data set: Inhibition of DNA topoisomerase 1 (unknown origin)-mediated relaxation of supercoiled pHOT DNA at 25 to 200 uM after 30 to 45 mins by agarose gel electrophoresis. The gist of the method: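 Supercoiled pHOT DNA (200 ng) and compound in 10 mM Tris-HCl pH 7.9 with 1 mM EDTA at 37 °C. Reaction started with 1 unit topo I, run 30−45 min, stopped with 10% SDS. Products separated on 1% agarose at 50 V for 90 min and stained with ethidium bromide.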

The target of data set [2] is DNA topoisomerase 2-alpha (Homo sapiens) (UniProt P11388). Nature of the data set: Inhibition of DNA topoisomerase 2 (unknown origin)-mediated relaxation of supercoiled pHOT DNA after 30 to 45 mins by agarose gel electrophoresis. The essentials: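 Supercoiled pHOT DNA (125 ng) with compound in buffer stated as 0.5 M Tris-HCl pH 8.0, 1.5 M NaCl, 100 mM MgCl2, 5 mM DTT, 300 μg/mL BSA, 20 mM ATP, at 37 °C. Methods state 6 units topo II, figure legend 5 units; 30−45 min, SDS stop. Products run on 1% agarose and stained with ethidium bromide.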
Sequence of DNA topoisomerase 2-alpha (Homo sapiens) (P11388 whole entry): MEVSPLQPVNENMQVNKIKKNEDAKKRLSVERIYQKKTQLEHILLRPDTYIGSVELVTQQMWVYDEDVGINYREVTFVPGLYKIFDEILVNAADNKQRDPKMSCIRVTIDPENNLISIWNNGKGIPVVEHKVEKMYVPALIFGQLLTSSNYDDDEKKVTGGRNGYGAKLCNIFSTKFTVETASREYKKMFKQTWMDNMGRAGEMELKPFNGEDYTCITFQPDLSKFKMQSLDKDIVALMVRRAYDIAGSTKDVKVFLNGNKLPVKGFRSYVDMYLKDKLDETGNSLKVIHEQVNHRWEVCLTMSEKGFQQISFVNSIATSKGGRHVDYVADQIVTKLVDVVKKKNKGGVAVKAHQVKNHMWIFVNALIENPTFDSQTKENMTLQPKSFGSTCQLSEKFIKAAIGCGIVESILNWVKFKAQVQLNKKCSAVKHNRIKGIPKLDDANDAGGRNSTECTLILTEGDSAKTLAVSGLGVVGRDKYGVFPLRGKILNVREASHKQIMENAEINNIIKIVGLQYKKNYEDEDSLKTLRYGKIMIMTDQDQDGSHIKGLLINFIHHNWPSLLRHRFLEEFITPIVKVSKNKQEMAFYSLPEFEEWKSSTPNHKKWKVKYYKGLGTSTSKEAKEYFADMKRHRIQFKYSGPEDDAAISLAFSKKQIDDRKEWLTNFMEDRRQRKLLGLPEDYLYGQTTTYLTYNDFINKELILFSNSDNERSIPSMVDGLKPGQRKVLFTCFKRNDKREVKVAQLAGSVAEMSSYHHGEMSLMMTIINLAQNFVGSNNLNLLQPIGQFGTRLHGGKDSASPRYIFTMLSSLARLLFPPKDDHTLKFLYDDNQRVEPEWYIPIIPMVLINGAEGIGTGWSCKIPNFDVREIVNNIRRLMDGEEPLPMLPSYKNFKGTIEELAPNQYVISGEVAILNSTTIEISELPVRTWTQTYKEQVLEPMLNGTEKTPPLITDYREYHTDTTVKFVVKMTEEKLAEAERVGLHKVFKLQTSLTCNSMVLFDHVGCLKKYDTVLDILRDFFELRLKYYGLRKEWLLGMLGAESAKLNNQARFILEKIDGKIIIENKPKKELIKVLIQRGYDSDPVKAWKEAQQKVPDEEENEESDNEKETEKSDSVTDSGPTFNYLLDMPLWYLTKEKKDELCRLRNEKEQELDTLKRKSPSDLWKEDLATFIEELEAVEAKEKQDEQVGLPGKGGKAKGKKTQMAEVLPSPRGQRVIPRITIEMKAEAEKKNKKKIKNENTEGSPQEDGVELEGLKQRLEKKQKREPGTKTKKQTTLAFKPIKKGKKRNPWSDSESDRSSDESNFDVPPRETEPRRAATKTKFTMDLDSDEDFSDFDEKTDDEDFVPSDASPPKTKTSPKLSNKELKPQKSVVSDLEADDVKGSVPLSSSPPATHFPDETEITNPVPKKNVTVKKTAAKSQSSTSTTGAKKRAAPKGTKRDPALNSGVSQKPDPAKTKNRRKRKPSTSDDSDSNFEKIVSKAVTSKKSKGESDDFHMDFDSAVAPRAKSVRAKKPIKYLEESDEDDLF

The next data set concerns NCI-H460. The experiment in a line: Induction of apoptosis in human H460 cells assessed as increase in cleaved PARP expression at IC50 after 24 to 72 hrs by Western blotting analysis. It counts as functional, cell-based. The gist of the method: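 H460 cells treated at IC50 for 24 and 72 h. Lysate proteins separated by SDS-PAGE and blotted to nitrocellulose, blocked in 5% milk/PBST. Primary antibodies to caspase-3, caspase-7, PARP (full-length and cleaved) and β-actin applied for 1 h at room temperature or overnight at 4 °C; HRP secondary with ECL detection.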
For orientation: A western blot detects proteins with antibodies after separation by electrophoresis.

Data set [3] can be described thus: Cell cycle arrest in human CL141T cells assessed as accumulation at sub-G1 phase at 0.5 x IC50 to 2 x IC50 after 72 hrs by propidium iodide staining-based FACS flow cytometric analysis. In kind it is functional. The gist of the method:
(§1)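 CL141T cells treated at 0.5-, 1- and 2-fold IC50 for 24, 48 and 72 h. Cells fixed in ice-cold 70% EtOH, then stained with 4 μg/mL propidium iodide in PBS with 1% Triton X-100 and 0.1 mg/mL RNase A. Phase distribution from flow cytometry DNA histograms; sub-G1 fraction scored as well.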

A short description of data set [4]: Cell cycle arrest in human CL141T cells assessed as accumulation at G2/M phase at 2 x IC50 after 24 hrs by propidium iodide staining-based FACS flow cytometric analysis. In kind it is functional. The gist of the method: as §1
Data set [5] in a line: Cell cycle arrest in human CL141T cells assessed as accumulation at S phase at 1 x IC50 to 2 x IC50 after 24 hrs by propidium iodide staining-based FACS flow cytometric analysis. It counts as functional. The essentials: as §1
The subject of data set [6] is Mus musculus. Nature of the data set: Toxicity in nude mouse xenografted with human A549 cells assessed as body weight loss at 25 mg/kg, iv qd administered 4 days measured for 20 days. It counts as organism-based. Further details: dose 25 mg/kg, route intravenous. The conditions noted are these: in vivo, 480 h.
Data set [7] relates to Mus musculus. The experiment in a line: Toxicity in nude mouse xenografted with human HT-29 cells assessed as body weight loss at 25 mg/kg, iv qd administered 4 days measured for 20 days. It counts as organism-based. Also on record: dose 25 mg/kg, route intravenous. The settings on record: in vivo, 480 h.
The next data set has as its system MES-SA. Nature of the data set: Resistance factor, ratio of IC50 for human MES-SA/Dx5 cells to IC50 for human MES-SA cells. It counts as functional.
The nature of data set [8]: Resistance factor, ratio of IC50 for human KB-VIN10 cells to IC50 for human KB cells. It counts as functional.
Data set [9] is described as follows: Cytotoxicity against human MES-SA/Dx5 cells after 72 hrs by Presto Blue assay. In kind it is functional, cell-based. The settings on record: MES-SA/Dx5, 72 h. The essentials: (§2)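 MES-SA and doxorubicin-resistant MES-SA/dx5 cells exposed for 72 h, then PrestoBlue added for 3 h at 37 °C, absorbance read at 570 and 600 nm. IC50 by median-effect analysis of six or seven concentrations; mean ± STDEV of three to six independent experiments.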

Data set [10] can be described thus: Cytotoxicity against human MES-SA cells after 72 hrs by Presto Blue assay. In kind it is functional, cell-based. The essentials: as §2
The nature of data set [11]: Cytotoxicity against human H460 cells after 72 hrs by Alamar blue assay. It counts as functional, cell-based. The conditions noted are these: NCI-H460, 72 h. The gist of the method: (§3)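 Cells exposed to compound for 72 h, then Alamar blue added with a further 10−12 h at 37 °C and a spectrophotometric read. IC50 from six or seven concentrations by median-effect analysis; mean ± STDEV, n = 3. CL141T is a line derived from a patient lung tumor passaged as a SCID mouse xenograft.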

Data set [12] can be described thus: Cytotoxicity against human OECM1 cells after 72 hrs by Alamar blue assay. It counts as functional, cell-based. The conditions noted are these: OECM1, 72 h. The essentials: as §3
Another data set deals with KB. Nature of the data set: Cytotoxicity against human KB cells after 72 hrs by Alamar blue assay.

Usually IC50 stands for the point on the concentration scale where inhibition reaches its midpoint.

Activity calls are given as the source filed them. The rule behind the calls is not given here.

As to `Cc1c(CO)c(CO)c2n1Cc1c(c3ccccc3n1C)C2`, the IC50 in the data set with MX1 amounted to 220 nM; in the data set on CCRF-CEM it was 40 nM; in [9], 120 nM; in [10], 240 nM; in data set [11], 380 nM; in data set [12], 960 nM. For the same compound, in the data set with KB, the IC50 is 2510 nM. The inhibition result in data set [1] is “Active”. Besides, in [2], the inhibition entry was “Dose-dependent effect”. Also, the outcome (with NCI-H460; in data set [3]; in data set [5]) was Active. Further, the result in data set [4] was inactive. Also, the Activity result with Mus musculus [6] and with Mus musculus [7] was “Toxic” each time. For the same compound, the “Ratio IC50” value (with MES-SA; in [8]) was 0.52 throughout.
